Calls of active or inactive are those of the source.
Tests used:
Mus musculus [1] = assay: Inhibition of FAAH in C57Bl/6J mouse brain assessed as increase of anandamide level at 30 mg/kg, ip after 1 hr relative to control; type: functional; details: route intraperitoneal
Summary of the method: (§1)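 Male C57Bl/6J mice (<6 months, 20–28 g) dosed i.p. at 30 mg/kg in 18:1:1 saline:ethanol:emulphor emulsion; brains taken 1 h later. One mouse in the initial screen, 3 per group in the follow-up. Brain homogenized in CHCl3:MeOH:Tris pH 8.0 with deuterated lipid standards; organic extract quantified by reverse-phase C18 LC-ESI-MS/MS against vehicle controls.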

Mus musculus [2] = assay: Inhibition of FAAH in C57Bl/6J mouse brain assessed as increase of N-palmitoyl ethanolamine level at 30 mg/kg, ip after 1 hr relative to control; type: functional; details: route intraperitoneal; summary of the method: as §1
Mus musculus [3] = assay: Inhibition of FAAH in C57Bl/6J mouse liver assessed as increase of anandamide level at 30 mg/kg, ip after 1 hr relative to control; type: functional; details: route intraperitoneal
Mus musculus [4] = assay: Inhibition of FAAH in C57Bl/6J mouse liver assessed as increase of N-palmitoyl ethanolamine level at 30 mg/kg, ip after 1 hr relative to control; type: functional; details: route intraperitoneal
Mus musculus [5] = assay: Inhibition of FAAH in C57Bl/6J mouse liver assessed as increase of 2-arachidonoylglycerol level at 30 mg/kg, ip after 1 hr relative to control; type: functional; details: route intraperitoneal
Mus musculus [6] = assay: Inhibition of FAAH in C57Bl/6J mouse brain assessed as increase of anandamide level at 50 mg/kg, po after 1 hr relative to control; type: functional
Summary of the method: (§2)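 Male C57Bl/6J mice (<6 months, 20–28 g) given compound orally as a PEG300 solution at 10, 25 or 50 mg/kg, with 3 mice per group in the 50 mg/kg p.o. comparison; brains collected 1 h post-dose. Lipids extracted in CHCl3:MeOH:Tris pH 8.0 with deuterated internal standards, then measured by C18 LC-ESI-MS/MS relative to vehicle-treated mice.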

[7] = Half life in rat liver microsomes; type: ADME, Microsome
[8] = molecular target: T1, Fatty-acid amide hydrolase 1 (Homo sapiens) (UniProt O00519); assay: Competitive inhibition of full-length human FAAH expressed in COS-7 cells by Lineweaver-Burk analysis; type: cell-based
T1 sequence (whole entry): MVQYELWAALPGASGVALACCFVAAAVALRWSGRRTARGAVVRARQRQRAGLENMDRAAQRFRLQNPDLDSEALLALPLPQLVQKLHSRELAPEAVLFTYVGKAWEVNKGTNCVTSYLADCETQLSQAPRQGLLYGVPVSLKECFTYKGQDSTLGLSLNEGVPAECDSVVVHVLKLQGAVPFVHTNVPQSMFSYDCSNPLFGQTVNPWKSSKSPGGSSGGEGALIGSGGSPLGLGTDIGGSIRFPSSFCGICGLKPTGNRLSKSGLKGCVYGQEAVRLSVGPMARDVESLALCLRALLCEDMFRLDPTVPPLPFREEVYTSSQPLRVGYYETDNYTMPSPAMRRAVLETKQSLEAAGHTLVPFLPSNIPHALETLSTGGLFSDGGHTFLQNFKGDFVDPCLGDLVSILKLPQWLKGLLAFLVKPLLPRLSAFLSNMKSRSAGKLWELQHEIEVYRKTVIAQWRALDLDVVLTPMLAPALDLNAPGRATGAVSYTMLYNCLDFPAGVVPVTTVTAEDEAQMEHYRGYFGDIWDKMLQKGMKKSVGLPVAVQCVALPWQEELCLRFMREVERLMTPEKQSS
Summary of the method: (§3)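 Solubilized membrane lysate of COS-7 cells transiently transfected with full-length human FAAH cDNA. Aliquots quenched in 0.1 N HCl at three times; oleamide/oleic acid extracted into EtOAc and separated by TLC. Initial rates (≤10–20% conversion) analysed by Lineweaver–Burk plot.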

[9] = molecular target: T1, Fatty-acid amide hydrolase 1 (Homo sapiens); assay: Reversible inhibition of full-length human FAAH expressed in COS-7 cells by Lineweaver-Burk analysis; type: cell-based; summary of the method: as §3
[10] = molecular target: T2, Fatty-acid amide hydrolase 1 (Rattus norvegicus, UniProt P97612); assay: Inhibition of rat recombinant FAAH expressed in Escherichia coli assessed as [14C]-labeled oleamide to oleic acid conversion
T2 sequence (P97612 whole entry): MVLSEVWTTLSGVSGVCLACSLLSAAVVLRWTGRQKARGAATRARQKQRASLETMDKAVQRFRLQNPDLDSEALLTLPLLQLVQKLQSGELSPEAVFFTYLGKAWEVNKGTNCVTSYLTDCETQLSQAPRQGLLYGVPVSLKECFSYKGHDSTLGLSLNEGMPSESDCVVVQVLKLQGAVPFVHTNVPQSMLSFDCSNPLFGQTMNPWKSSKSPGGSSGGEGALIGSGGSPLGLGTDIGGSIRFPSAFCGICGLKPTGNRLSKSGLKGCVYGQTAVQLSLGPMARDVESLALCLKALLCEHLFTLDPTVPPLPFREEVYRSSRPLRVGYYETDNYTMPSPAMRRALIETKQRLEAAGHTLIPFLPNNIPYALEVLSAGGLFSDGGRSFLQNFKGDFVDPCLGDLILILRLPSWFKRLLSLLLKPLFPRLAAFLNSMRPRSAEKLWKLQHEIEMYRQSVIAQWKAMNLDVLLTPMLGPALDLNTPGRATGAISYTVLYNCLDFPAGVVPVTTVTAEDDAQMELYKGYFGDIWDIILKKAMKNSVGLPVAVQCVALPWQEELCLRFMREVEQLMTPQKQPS

Mus musculus [11] = assay: Inhibition of FAAH in C57Bl/6J mouse brain assessed as increase of 2-arachidonoylglycerol level at 30 mg/kg, ip after 1 hr relative to control; type: functional; details: route intraperitoneal; summary of the method: as §1
Mus musculus [12] = assay: Inhibition of FAAH in C57Bl/6J mouse brain assessed as increase of arachidonic acid level at 30 mg/kg, ip after 1 hr relative to control; type: functional; details: route intraperitoneal; summary of the method: as §1
Mus musculus [13] = assay: Inhibition of FAAH in C57Bl/6J mouse brain assessed as increase of N-palmitoyl ethanolamine level at 50 mg/kg, po after 1 hr relative to control; type: functional; summary of the method: as §2
Mus musculus [14] = assay: Inhibition of FAAH in C57Bl/6J mouse brain assessed as increase of 2-arachidonoylglycerol level at 50 mg/kg, po after 1 hr relative to control; type: functional; summary of the method: as §2
Mus musculus [15] = assay: Antinociceptive activity in CD1 mouse assessed as thermal-stimulus induced tail flick latency at 1.8 to 5.6 mg/kg, iv after 30 to 60 mins; type: functional, organism-based
Summary of the method: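 Tail flick at 52 °C in mice, dosed i.v. Baseline responders within 5 s were kept and retested at several times after dosing. Cut-off 10 s, scored 100%. % antinociception = 100 × (test latency − control latency)/(10 − control latency).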

Mus musculus [16] = assay: Antinociceptive activity in CD1 mouse assessed as thermal-stimulus induced tail flick latency at 1 to 3.2 mg/kg, iv after 150 mins; type: functional, organism-based
Summary of the method: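 Mice given compound i.v.; tail-flick latency to 52 °C water measured at several times after dosing. Animals not responding within 5 s at baseline were excluded, and a 10 s cut-off was scored as 100%. % antinociception = 100 × (test − control latency)/(10 − control latency).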

[17] = Half life in human liver microsomes; type: ADME, Microsome

Row | Structure (SMILES) | fold change (FC) (Mus musculus [1]) | fold change (FC) (Mus musculus [2]) | fold change (FC) (Mus musculus [3]) | fold change (FC) (Mus musculus [4]) | fold change (FC) (Mus musculus [5]) | fold change (FC) (Mus musculus [6]) | fold change (FC) (Mus musculus [11]) | fold change (FC) (Mus musculus [12]) | also measured
1 | O=C(CCCCCCc1ccccc1)c1ncc(-c2ccccn2)o1 | 3.3 | 4.6 | 7 | 1.6 | 0.9 | 11 |  |  | half-life [7]: 2 min
2 | O=C(O)c1cccc(-c2cnc(C(=O)[C@H]3CCc4cc(Oc5ccccc5)ccc4C3)o2)n1 | 1.5 | 2 | 5 | 2.1 | 1.1 | 3.5 | 1 | 0.7 | inhibition [8]: Active; inhibition [9]: Active; Ki [10]: 25 nM; fold change (FC) (Mus musculus [13]): 3.7; fold change (FC) (Mus musculus [14]): 1.4; Activity (Mus musculus [15]): Active
3 | O=C(c1ncc(-c2ccccn2)o1)C1Cc2ccc(Oc3ccccc3)cc2C1 (configuration not stated) | 3 | 7.4 |  |  |  |  | 0.8 | 0.9 | 
4 | CN1CC[C@]23c4c5ccc(O)c4O[C@H]2[C@@H](O)C=C[C@H]3[C@H]1C5 |  |  |  |  |  |  |  |  | Activity (Mus musculus [16]): Active
5 | O=C(c1ncc(-c2ccccn2)o1)C1CCc2cc(OCc3ccccc3)ccc2C1 (configuration not stated) |  |  |  |  |  |  |  |  | half-life [17]: 12 min

Reference: ChEMBL document CHEMBL1765010, “Reversible competitive α-ketoheterocycle inhibitors of fatty acid amide hydrolase containing additional conformational constraints in the acyl side chain: orally active, long-acting analgesics” (J Med Chem, 2011)
